Bfl-1 A1 inh: caspase 3/7 activation in MEF A1-2A-BIM cells, primary screen, A1 inhibitor project, cell-based, luminescence, HTS | Caspase-Glo 3/7 luminescence, 3 h; percent of clofoctol response, vehicle zero | hit rate 0.066% among 330,000 | caspase activation, % (concentration not given with the values);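 active = over half of replicate activation scores above 10%, or exactly half above 10 with the replicate mean above 10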
NALP1 inh: NALP1 inflammasome inhibitors in reconstituted yeast, colorimetric, S. cerevisiae, triplicate retest; AID 2071, 2009; inhibition, % at 10 µM; S. cerevisiae NALP1/ASC/caspase-1 growth, X-gal OD620, 72 h; hit rate 0.61% among 280,000; in the data active = inhibition mostly above about 24%, no sharp cut-off; inactive = mostly below about 32%
MC4R antagonist: MC4R antagonists of cAMP signaling, primary screen, cell-based, TR-FRET, antagonist arm of biased-ligand search; AID 540295, 2011; inhibition, % at 6.5 µM; hit rate 0.48% among 360,000; MC4R-expressing cells, MTII-stimulated cAMP, LANCE TR-FRET;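 active = inhibition above its plate's cutoff, the mean of tested wells on that plate plus 3 SD, cut at about 29% in these data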;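 also: 0% = Melanotan II alone and 100% = Melanotan II plus saturating MCL0020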
Target sequence (P32245 whole entry, looked up): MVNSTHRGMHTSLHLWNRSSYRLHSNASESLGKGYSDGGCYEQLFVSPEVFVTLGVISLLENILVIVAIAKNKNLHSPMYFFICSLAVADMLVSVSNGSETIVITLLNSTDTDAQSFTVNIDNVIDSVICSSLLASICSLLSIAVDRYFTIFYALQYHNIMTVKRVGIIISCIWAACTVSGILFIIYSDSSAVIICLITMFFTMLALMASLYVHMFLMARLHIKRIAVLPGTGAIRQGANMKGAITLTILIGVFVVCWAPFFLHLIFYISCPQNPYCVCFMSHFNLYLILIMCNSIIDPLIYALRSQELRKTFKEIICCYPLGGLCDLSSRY
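Material – human MC4R-expressing U2OS cells · Repeats – no replicates · Detection – TR-FRET with Eu-cAMP and labeled anti-cAMP, 671 nm · Times – compound 30 min, challenge 1 h, detection 1 h · Compound – single nominal compound dose of 6.5 µM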
MC4R barr agon: MC4R agonists recruiting beta-arrestin, primary screen, cell-based, luminescence, agonist arm of biased-ligand search. activation, % at 8.9 µM. hit rate 0.98% among 360,000. U2OS MC4R beta-arrestin complementation; percent of melanotan II response, DMSO zero. Melanocortin receptor 4 (Homo sapiens), P32245. AID 540308, 2011;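 active = activation above a per-plate cutoff, the mean activation of sample wells on that plate plus 3 SD, cut at about 8% in these data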
Tb MetRS inh: T. brucei MetRS inhibitors, primary screen, biochemical, luminescence; hit rate 0.4% among 360,000; methionyl-tRNA synthetase (Trypanosoma brucei brucei); inhibition, % at 11.9 µM; purified T. brucei MetRS, ATP depletion, Kinase-Glo luminescence;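 active = inhibition above a per-plate cutoff of the control wells' mean inhibition plus 3 SD, cut at about 5.5% in these data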;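 also: 0% = DMSO wells median and 100% = median of wells with control inhibitor compound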
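Test system: purified T. brucei MetRS enzyme. Also added: ATP, methionine and E. coli bulk tRNA substrates. Compound: 11.9 µM single point. Schedule: 15 min enzyme-compound preincubation, 2 h reaction, 10 min detection, 25 °C. Signal: luciferase luminescence of residual ATP, Kinase-Glo. Evaluation: percent inhibition versus plate control medians. Controls: DMSO wells, low control.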
NALP3 yeast inh: NALP3 inflammasome inhibitors in reconstituted yeast, primary screen, luminescence, uHTS | inhibition, % at 10 µM | Yeast reconstituted NLRP3/ASC/caspase-1, beta-gal luminescence, 24 h | AID 2825, 2010 | hit rate 0.39% among 330,000;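 active = inhibition of 50% or more; inactive = inhibition below 50%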;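 also: plate controls were induced DMSO wells for no effect and uninduced yeast grown without galactose for full effect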
cAMP nonselect: nonselective cAMP signaling inhibitors, parental cells, counter-screen for MC4R biased antagonist project, cell-based, TR-FRET, U2OS, forskolin, triplicate | hit rate 26% among 1,600 | AID 602193, 2012 | inhibition, % at 6.5 µM | shares compounds with MC4R antagonist | LANCE TR-FRET;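 active = mean inhibition over triplicates above the low-control well mean plus 3 SD, set per campaign, cut at about 13% in these data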;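 also: signal is single emission at 671 nm which falls as cellular cAMP rises; 0% = forskolin-stimulated wells and 100% = buffer without forskolin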
MC4R antag conf: MC4R cAMP antagonists, retest, confirmation, cell-based, TR-FRET | hit rate 27% among 1,600 | MC4R-expressing cells, MTII-stimulated cAMP | inhibition, % at 6.5 µM | shares compounds with MC4R antagonist; in the data active = inhibition above about 29%;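 also: 0% = agonist stimulated wells alone and 100% = agonist stimulated wells plus saturating reference antagonist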
Starred values were filed as active, the others as inactive. Rows were chosen to be rich in hits. Some 2.5% of all compounds tested hit in one or more screens of this group.

For C=CCc1ccc(OCC(O)CO)c(OC)c1 (stereo not drawn) the results were Bfl-1 A1 inh 0.5, NALP1 inh 13.2, MC4R antagonist 4.8, MC4R barr agon 3.3, Tb MetRS inh -0.6 and NALP3 yeast inh 5.0.
Screening c1ccc(Nc2ccccc2Nc2ccccn2)nc1 returned Bfl-1 A1 inh -0.2, NALP1 inh 8.3, MC4R antagonist 2.9, MC4R barr agon -0.9, Tb MetRS inh -0.7 and NALP3 yeast inh 20.4.
For COc1ccc(/C=C(\NC(=O)c2ccc(OC)cc2)C(=O)N2CCCCC2)cc1 the results were Bfl-1 A1 inh 1.6, NALP1 inh 2.7, MC4R antagonist -4.8, MC4R barr agon 0.8, Tb MetRS inh -0.3 and NALP3 yeast inh 19.5.
`CC1(C)Cc2c(cnn2-c2ccc(F)cc2)C(NC(=O)CCc2ccncc2)C1` (stereo not drawn) gave NALP1 inh 1.2, MC4R antagonist -1.4, MC4R barr agon -2.1, Tb MetRS inh -0.4 and NALP3 yeast inh 1.9.
`CCCC(=O)NC(NC(=S)Nc1ccc(N=Nc2ccccc2)cc1)C(Cl)(Cl)Cl` (stereo not drawn) gave Bfl-1 A1 inh -0.5, NALP1 inh 13.9, MC4R antagonist 29.3*, MC4R barr agon -2.7, Tb MetRS inh -0.7, NALP3 yeast inh 11.1, cAMP nonselect -1.4 and MC4R antag conf 16.1.
Screening C=CCN1C(=O)C(CC(=O)O)S/C1=N/N=C/c1ccc(N(CC)CC)cc1 (stereo not drawn) returned Bfl-1 A1 inh 0.3, MC4R antagonist 12.7, MC4R barr agon 0.7, Tb MetRS inh -0.5 and NALP3 yeast inh 8.8.
Screening COc1ccc2o/c(=N\O)c(C(=O)Nc3ccccc3OC)cc2c1 returned Bfl-1 A1 inh -0.7, NALP1 inh 22.9, MC4R antagonist -13.9, MC4R barr agon 4.4, Tb MetRS inh -1.5 and NALP3 yeast inh 13.8.
For Cc1ccc2cc3cc(C(=O)NCCCN4CCCC4)oc3nc2c1 the results were Bfl-1 A1 inh -0.8, NALP1 inh 25.7, MC4R antagonist -3.4, MC4R barr agon -1.3, Tb MetRS inh -0.1 and NALP3 yeast inh 5.5.
`CCOC(=O)/C(=N\Nc1ccccc1Cl)N1CCN(c2ccccc2OC)CC1` gave Bfl-1 A1 inh -0.1, NALP1 inh -14.0, MC4R antagonist 29.3*, MC4R barr agon -0.3, Tb MetRS inh -0.2, NALP3 yeast inh 20.0, cAMP nonselect 1.2 and MC4R antag conf -2.0.
`COC(=O)c1ccc(C2c3[nH]c4ccccc4c3C[C@H]3C(=O)N(C4CCN(Cc5ccccc5)CC4)CC(=O)N23)cc1` (stereo partly drawn) gave Bfl-1 A1 inh -0.8, NALP1 inh 18.7, MC4R antagonist 36.9*, MC4R barr agon -0.9, Tb MetRS inh -0.1, NALP3 yeast inh 31.9, cAMP nonselect 5.8 and MC4R antag conf 22.4.
Screening CCC1(c2ccccc2)NC(=O)N(CC#N)C1=O (stereo not drawn) returned Bfl-1 A1 inh -4.0, NALP1 inh 9.0, MC4R antagonist 28.8*, MC4R barr agon -1.3, Tb MetRS inh -0.2, NALP3 yeast inh 6.4, cAMP nonselect 4.3 and MC4R antag conf 5.8.
`COc1ccccc1NC(=O)c1ccc(NC(=O)Cc2n[nH]c(=O)c3ccccc23)cc1` gave Bfl-1 A1 inh -0.4, NALP1 inh 1.6, MC4R antagonist 30.3*, MC4R barr agon 1.7, Tb MetRS inh -0.3, NALP3 yeast inh -8.0, cAMP nonselect 4.5 and MC4R antag conf 0.8.
`O=C(COC(=O)c1ccncc1)NCCCc1ccccc1` gave Bfl-1 A1 inh -1.1, NALP1 inh 17.8, MC4R antagonist 29.6*, MC4R barr agon 1.8, Tb MetRS inh 0.0, NALP3 yeast inh 12.1, cAMP nonselect 2.1 and MC4R antag conf 7.3.
`O=C(NCCOc1ccccc1Cl)c1ncn[nH]1` gave Bfl-1 A1 inh -0.9, NALP1 inh 11.8, MC4R antagonist 30.1*, MC4R barr agon -0.4, Tb MetRS inh -0.2, NALP3 yeast inh 8.0, cAMP nonselect -1.9 and MC4R antag conf -9.1.
O=C1NC[C@H](CCCCN2CCN(CC3CCCCC3)C(=O)C2=O)N(Cc2ccccc2)C1=O was read as Tb MetRS inh -0.6.
Screening CC(OC(=O)CCN1C(=O)C2CC=CCC2C1=O)C(=O)c1ccc(F)cc1 (stereo not drawn) returned Bfl-1 A1 inh 1.0, MC4R antagonist 6.3, MC4R barr agon -1.5, Tb MetRS inh -0.3 and NALP3 yeast inh 14.1.
`COc1cccc(C(=O)NNS(=O)(=O)c2ccccc2)c1` gave MC4R antagonist 11.3, MC4R barr agon 0.9 and Tb MetRS inh 0.1.
Cc1ccc2nc(NC(=O)CS(=O)(=O)Cc3ccccc3)sc2c1 was read as Bfl-1 A1 inh -0.8, MC4R antagonist 0.7, MC4R barr agon 2.0, Tb MetRS inh -0.2 and NALP3 yeast inh -2.4.
`CCN(c1ccccc1)S(=O)(=O)c1ccc(OC)c(NC(=O)Cn2cnc3c2c(=O)n(C)c(=O)n3C)c1` gave Bfl-1 A1 inh -0.4, NALP1 inh -2.1, MC4R antagonist 41.4*, MC4R barr agon 6.2, Tb MetRS inh -0.3, NALP3 yeast inh 12.5, cAMP nonselect 3.9 and MC4R antag conf 10.2.
Screening CCOc1ccc(/C=C(\C#N)C(=O)Nc2cccnc2)cc1 returned Bfl-1 A1 inh -0.3, NALP1 inh 14.3, MC4R antagonist 1.7, MC4R barr agon -1.1, Tb MetRS inh 0.9 and NALP3 yeast inh 14.2.
O=C(CNC(=O)c1cccc(-n2cnnn2)c1)Nc1ccc(F)c(F)c1 was read as Bfl-1 A1 inh -0.3, MC4R antagonist 4.3, MC4R barr agon -1.1, Tb MetRS inh 2.1 and NALP3 yeast inh 8.8.
Screening Cc1ccc(OCC(=O)NNC(=O)C2CCN(c3ncccn3)CC2)cc1 returned Bfl-1 A1 inh 0.3, NALP1 inh -17.7, MC4R antagonist 22.1, MC4R barr agon 0.6, Tb MetRS inh 0.4 and NALP3 yeast inh 2.7.

Bioassay records deposited in PubChem by several laboratories.
